Experimental data: the RNAGym collection of RNA variant scans (doi:10.1126/science.aae0568)
Variants at the floor of the assay were thinned out.

B1: tRNA (parent)
chain: GUUCCGUUGGCGUAAUGGUAACGCGUCUCCCUCCUAAGGAGAAGACUGCGGGUUCGAGUCCCGUACGGAACG

Variants of: B1
Assay: yeast fitness relative to wild type (ratio to wild type); higher = fitter; tRNA-Arg(CCU), competitive growth, 37 C, YPD
Method in brief: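 Variants of the tRNA-Arg(CCU) gene were chemically synthesised with a 3% per-site mutation rate across 69 sites and placed at the native genomic locus in Saccharomyces cerevisiae. Six parallel replicates of the pooled strains were competed in YPD at 37°C for 24 hours, and gene amplicons from the start and end populations were read by 100-nucleotide paired-end sequencing. Darwinian fitness relative to wild type was derived from changes in genotype frequencies. Genotypes required ≥ 100 starting reads, and estimates < 0.5 were set to 0.5.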

Compared with C31U U64G, C31U U64C is higher in yeast fitness: 0.775 for the first, 0.817 for the second.

Going from U32C G44A to U32C C49U A57C, the yeast fitness falls from 1.03 to 0.654.

Going from U32A A43G U53A to U32C C46G C61G, the yeast fitness rises from ≤ 0.5 to 0.587.

Compared with U32C C61U G68A, C33A A40U G51U U64A is lower in yeast fitness: 0.586 for the first, ≤ 0.5 for the second.

Compared with U32C A45C, U32C A45U is higher in yeast fitness: 0.864 for the first, 0.942 for the second.

Compared with U32C A45G, U32A G39A C49G is lower in yeast fitness: 0.91 for the first, ≤ 0.5 for the second.

Compared with C33A A36C, U32A G41A C61A is lower in yeast fitness: 0.526 for the first, ≤ 0.5 for the second.

Going from C33A G44A A70C to C33A A42G, the yeast fitness rises from 0.547 to 0.583.

C33G A36U G39A A57U and U32A C33A C46G cannot be ordered by yeast fitness: ≤ 0.5 for the first, ≤ 0.5 for the second.

C33A U64A A70C and U32A C34G G68A A69U A70U cannot be ordered by yeast fitness: ≤ 0.5 for the first, ≤ 0.5 for the second.

U32G A40U G52A A57U A65C and C33G A36G G39C G67U cannot be ordered by yeast fitness: ≤ 0.5 for the first, ≤ 0.5 for the second.

Going from U32G G67A to U32G G67U, the yeast fitness falls from 0.643 to 0.547.

Going from U32A A40G G50A C61G to U32A A70G, the yeast fitness rises from 0.787 to 0.841.

Compared with U32A U64A A65U, C33A G39C A42G C55U A57G is lower in yeast fitness: 0.961 for the first, 0.585 for the second.

U32G C33G A65U and C33A C46A C61G A69G cannot be ordered by yeast fitness: ≤ 0.5 for the first, ≤ 0.5 for the second.

U32A U35A A42U and U32G U35A cannot be ordered by yeast fitness: ≤ 0.5 for the first, ≤ 0.5 for the second.

Compared with C33G A36C C66U, U32A G38C is higher in yeast fitness: 0.502 for the first, 0.652 for the second.

Compared with U32C G38C, U32A C33G C46U is lower in yeast fitness: 0.742 for the first, ≤ 0.5 for the second.

First: U32C G67U
Second: U32C G67A
The yeast fitness of the first is higher: 0.861 for the first, 0.855 for the second.

Going from U32C A65G to U32C A65U, the yeast fitness rises from 0.936 to 0.957.

First: U32C A65C
Second: U32C A69G
The yeast fitness of the first is higher: 1.03 for the first, 0.882 for the second.

Compared with U32C A69U, C33A C55G A69C is lower in yeast fitness: 0.926 for the first, ≤ 0.5 for the second.

U32C A42C G44C A69C and U32C A40C G48C cannot be ordered by yeast fitness: ≤ 0.5 for the first, ≤ 0.5 for the second.

Compared with U32C A40G G48C A69U A70U, U32A G50A A69U is higher in yeast fitness: ≤ 0.5 for the first, 0.527 for the second.

First: U32C C34U A45U A70U
Second: U32A C66U
The yeast fitness of the first is lower: 0.826 for the first, 0.834 for the second.

Going from U32A G56A A69U to U32A G56C, the yeast fitness rises from 0.554 to 0.594.

U32A A36G G39C G50A U64C and U32C G39C C61U cannot be ordered by yeast fitness: ≤ 0.5 for the first, ≤ 0.5 for the second.

Compared with U32C G38C G41C A65G, U32C C34A C62A is higher in yeast fitness: ≤ 0.5 for the first, 0.591 for the second.

Compared with U32C A42C, U32C A42G is lower in yeast fitness: 0.866 for the first, 0.861 for the second.

First: U32A C61G G68C
Second: U32C A40G A70C
The yeast fitness of the first is lower: 0.601 for the first, 0.634 for the second.

U32A U59C A69C and U32C A37U G56C A57U cannot be ordered by yeast fitness: ≤ 0.5 for the first, ≤ 0.5 for the second.

First: U32C A36C G52C C66U
Second: U32C C34A A40C U54C C66U
The yeast fitness of the first is lower: ≤ 0.5 for the first, 0.534 for the second.

First: U32C A40U A70U
Second: C33A A37C G63A
The yeast fitness of the first is higher: 0.784 for the first, ≤ 0.5 for the second.

U32G C55G and U32C C62U C66G cannot be ordered by yeast fitness: ≤ 0.5 for the first, ≤ 0.5 for the second.

Going from C33A A42G U54C C62U to U32A C33A A43U C62U, the yeast fitness falls from 0.637 to ≤ 0.5.

Compared with C33A G52A, U32A A42G is higher in yeast fitness: ≤ 0.5 for the first, 0.655 for the second.

First: U32C U47C
Second: U32A C49U
The yeast fitness of the first is higher: 0.974 for the first, 0.78 for the second.

Going from U32A C49A to U32A A43G U53A G68A, the yeast fitness falls from 0.582 to ≤ 0.5.

Compared with C33G A36U C49A, U32A A43C C49A is higher in yeast fitness: ≤ 0.5 for the first, 0.542 for the second.

Compared with C33A G38C G50A, C33A C55U is higher in yeast fitness: ≤ 0.5 for the first, 0.581 for the second.

Compared with C33G A36U A57U, C33A A36U A37G is lower in yeast fitness: 0.581 for the first, ≤ 0.5 for the second.

First: U32C A40G
Second: U32A A42C A57G A70C
The yeast fitness of the first is higher: 0.66 for the first, ≤ 0.5 for the second.

C33A U35A U64C G68C and U32G A40U G52A A57U cannot be ordered by yeast fitness: ≤ 0.5 for the first, ≤ 0.5 for the second.

Going from U32C A43G G52A C61G to U32C A37U G44A A70G, the yeast fitness falls from 0.532 to ≤ 0.5.

Going from U32G G41A C60G A65G to U32G C61A C62A, the yeast fitness falls from 0.548 to 0.537.

Going from U32G G63A to U32A A36G G39C C62U, the yeast fitness falls from 0.557 to ≤ 0.5.

First: C33A A69G
Second: U32C C55G
The yeast fitness of the first is higher: 0.655 for the first, 0.629 for the second.

First: U32A C46A G58A
Second: U32C A42C G44C G52C
The yeast fitness of the first is lower: ≤ 0.5 for the first, 0.548 for the second.

C33A C60U and U32G C33U A37G cannot be ordered by yeast fitness: ≤ 0.5 for the first, ≤ 0.5 for the second.

Compared with C33A A45U A70C, U32A U35A is higher in yeast fitness: 0.512 for the first, 0.619 for the second.

U32C A37C C49G A57G and C33A U35A G68C cannot be ordered by yeast fitness: ≤ 0.5 for the first, ≤ 0.5 for the second.

U32C C60G C62G and U32C C60G C66U A70U cannot be ordered by yeast fitness: ≤ 0.5 for the first, ≤ 0.5 for the second.

First: U32G A45C G56A C66U
Second: C33A G39A G50C G67C
The yeast fitness of the first is lower: ≤ 0.5 for the first, 0.573 for the second.

First: U32A A45C G48A
Second: C33A G41A
The yeast fitness of the first is lower: 0.509 for the first, 0.635 for the second.

U32A C49A U53C C66G and U32A C33A A43U C55U cannot be ordered by yeast fitness: ≤ 0.5 for the first, ≤ 0.5 for the second.

First: C33A A42G A70U
Second: U32C C55U A57G
The yeast fitness of the first is lower: ≤ 0.5 for the first, 0.555 for the second.

Compared with U32G A37U, U32A A36G is higher in yeast fitness: 0.55 for the first, 0.814 for the second.

Going from C33A C46A G58A A70G to C31U U59A G63A, the yeast fitness rises from ≤ 0.5 to 0.683.

First: C33A U35G C49U
Second: C33A C34G A57U
The yeast fitness of the first is higher: 0.904 for the first, ≤ 0.5 for the second.

Compared with U32C G68C, C33A G58C U64G is lower in yeast fitness: 0.808 for the first, 0.564 for the second.

Compared with U32C G50A, C33A G48C A70G is lower in yeast fitness: 1.02 for the first, ≤ 0.5 for the second.

Going from C33A A36C G63C C66G to U32G A69U, the yeast fitness rises from 0.53 to 0.711.

U32C G39C G67C and C33A U53A cannot be ordered by yeast fitness: ≤ 0.5 for the first, ≤ 0.5 for the second.

First: U32C A43C C55A A57C
Second: U32C A42U G58C
The yeast fitness of the first is lower: ≤ 0.5 for the first, 0.623 for the second.

Compared with U32A C61G A70U, U32C A40U C46A A65U is higher in yeast fitness: ≤ 0.5 for the first, 0.589 for the second.

Going from U32C C34U U35C A45G U54A to U32A C46A A57G, the yeast fitness rises from ≤ 0.5 to 0.614.

First: C33A G52A A65U
Second: U32G A70G
The yeast fitness of the first is lower: ≤ 0.5 for the first, 0.628 for the second.

Compared with U32G A70C, U32A A36C C60G is lower in yeast fitness: 0.787 for the first, ≤ 0.5 for the second.

Going from U32C A42U G44C U54A to U32C A37U G48A, the yeast fitness rises from ≤ 0.5 to 0.537.

First: U32C G44A A69U
Second: U32A C34U C55G C62U G68C
The yeast fitness of the first is higher: 1.05 for the first, ≤ 0.5 for the second.

U32G U47G and C33G A36C C46A cannot be ordered by yeast fitness: ≤ 0.5 for the first, ≤ 0.5 for the second.

U32C G44A C61G and U32A C33G C66U A69U cannot be ordered by yeast fitness: ≤ 0.5 for the first, ≤ 0.5 for the second.

Compared with U32A U53A, U32C A43G A70G is higher in yeast fitness: ≤ 0.5 for the first, 0.708 for the second.

Compared with U32C G41C G50A C61G, U32G G39C G52C is lower in yeast fitness: 0.565 for the first, 0.531 for the second.

U32C C34G A42U and U32C C34G A42C cannot be ordered by yeast fitness: ≤ 0.5 for the first, ≤ 0.5 for the second.

Compared with U32C C60U, U32C C60A is higher in yeast fitness: 0.642 for the first, 0.645 for the second.

U32C G52C G67A A69C and U32G G58C A65U cannot be ordered by yeast fitness: ≤ 0.5 for the first, ≤ 0.5 for the second.

First: U32A G38A A57U
Second: U32A C46A
The yeast fitness of the first is lower: 0.557 for the first, 0.683 for the second.

Compared with U32A C46U, U32A G39A is higher in yeast fitness: 0.623 for the first, 0.792 for the second.

First: U32A C33U A40C
Second: U32A C49G C55U
The yeast fitness of the first is higher: 0.661 for the first, ≤ 0.5 for the second.

C33A G38A A40C A43G G51C C61G and U32A G39A U54A C66A cannot be ordered by yeast fitness: ≤ 0.5 for the first, ≤ 0.5 for the second.

Going from U32C A37U G48A G63C to U32C C61G, the yeast fitness rises from ≤ 0.5 to 0.702.

First: U32C C61U
Second: U32G C34U G52A
The yeast fitness of the first is higher: 0.987 for the first, 0.589 for the second.

With C33A G44A U64G the yeast fitness was ≤ 0.5.
